# Experimental data gathered from unrelated publications.
# Protocols differ between the studies behind these lines.
# Organism: Nakaseomyces glabratus
SMILES,test,test system,conditions,quantity,result
CCCCCCCCN1CCNCC1,"microbial growth, broth dilution",ATCC2001,48 h,MIC,> 31.3 µg/mL
CCOC(=O)c1nc2ccccc2c(=O)n1Cc1cn(-c2cccc(OC)c2)nn1,"microbial growth, broth dilution",ATCC90030,24 h,IC50,417 µg/mL
OC(Cn1cncn1)(Cn1cncn1)c1ccc(F)cc1F,"microbial growth, broth dilution",MY1381,,MIC50,4 µg/mL
CCCCCN1CCNCC1,"microbial growth, broth dilution",ATCC2001,48 h,MIC,> 31.3 µg/mL
CCCCCCCCOc1c(OC)cc(NC(C)CCCNC(=O)C2CCCN2)c2nc(C(C)(C)C)ccc12 (centres unmarked),microbial growth,ATCC90030,,IC50,11 µg/mL
C=CCCCCCCCCCCCC(O)CC(O)CO (centres unmarked),"microbial growth, broth dilution",ATCC90030,,IC50,> 200 µg/mL
C[C@@H]1[C@H](O)[C@@H](C)/C=C/C=C/C=C/C=C/C=C/C=C/C=C/[C@H](O[C@@H]2O[C@H](C)[C@@H](O)[C@H](N)[C@@H]2O)C[C@@H]2O[C@](O)(C[C@@H](O)C[C@@H](O)[C@H](O)CC[C@@H](O)C[C@@H](O)CC(=O)O[C@H]1C)C[C@H](O)[C@H]2C(=O)O,microbial killing,ATCC90030,,MFC,1.35 µM
OC(Cn1cncn1)(Cn1cncn1)c1ccc(F)cc1F,microbial killing,ATCC1182,,MFC,> 64 µg/mL
CCOC(=O)c1nc2ccccc2c(=O)n1Cc1cn(-c2ccccc2C)nn1,"microbial growth, broth dilution",ATCC90030,24 h,IC50,351 µg/mL
COc1ccc(-c2cc(OC)cc(C(C)C#Cc3c(C)nc(N)nc3N)c2)cc1 (centres unmarked),"microbial growth, resazurin",,,MIC,3.1 µg/mL
CCCCCCCCCCCCN1CCNCC1,"microbial growth, broth dilution",ATCC2001,48 h,MIC,1.95 µg/mL
CCCCCOc1c(OC)cc(NC(C)CCCNC(=O)C(N)CCCNC(=N)N)c2nc(C(C)(C)C)ccc12 (centres unmarked),microbial killing,ATCC90030,,MFC,20 µg/mL
CCCCCCCCCCCCCN1CCN(CC(O)(Cn2cncn2)c2ccc(F)cc2F)CC1 (centres unmarked),"microbial growth, broth dilution",ATCC2001,48 h,MIC,0.975 µg/mL
CCCCCOc1c(OC)cc(NC(C)CCCNC(=O)C(N)CC(C)C)c2nc(C(C)(C)C)ccc12 (centres unmarked),microbial growth,ATCC90030,,IC50,11.3 µg/mL
CCOC(=O)c1nc2ccccc2c(=O)n1Cc1cn(-c2ccccc2F)nn1,"microbial growth, broth dilution",ATCC90030,24 h,IC50,245 µg/mL
CC[C@H](C)C[C@H](C)CCCCCCCCC(=O)N[C@H]1C[C@@H](O)[C@@H](NCCN)NC(=O)[C@@H]2[C@@H](O)CCN2C(=O)[C@H]([C@H](O)CCN)NC(=O)[C@H]([C@H](O)[C@@H](O)c2ccc(O)cc2)NC(=O)[C@@H]2C[C@@H](O)CN2C(=O)[C@H]([C@@H](C)O)NC1=O,"microbial growth, broth dilution",ATCC2001,48 h,MIC,0.06 µg/mL
CCCCOc1c(OC)cc(NC(C)CCCN)c2nc(C(C)(C)C)cc(C)c12 (centres unmarked),microbial killing,ATCC90030,,MFC,> 20 µg/mL
CCOC(=O)c1nc2ccccc2c(=O)n1Cc1cn(-c2cccc([N+](=O)[O-])c2)nn1,"microbial growth, broth dilution",ATCC90030,24 h,IC50,354 µg/mL
CCCCCCCCCN1CCNCC1,"microbial growth, broth dilution",ATCC2001,48 h,MIC,31.3 µg/mL
CCOC(=O)c1nc2ccccc2c(=O)n1Cc1cn(-c2ccc(OC)cc2)nn1,"microbial growth, broth dilution",ATCC90030,24 h,IC50,118 µg/mL
CCCCCCOc1c(OC)cc(NC(C)CCCN)c2nc(C(C)(C)C)ccc12 (centres unmarked),microbial growth,ATCC90030,,IC50,11.5 µg/mL
CCCCCCCCCCCCN1CCN(CC(O)(Cn2cncn2)c2ccc(Cl)cc2Cl)CC1 (centres unmarked),"microbial growth, broth dilution",ATCC2001,48 h,MIC,0.975 µg/mL
C[C@@H]1[C@H](O)[C@@H](C)/C=C/C=C/C=C/C=C/C=C/C=C/C=C/[C@H](O[C@@H]2O[C@H](C)[C@@H](O)[C@H](N)[C@@H]2O)C[C@@H]2O[C@](O)(C[C@@H](O)C[C@@H](O)[C@H](O)CC[C@@H](O)C[C@@H](O)CC(=O)O[C@H]1C)C[C@H](O)[C@H]2C(=O)O,microbial growth,ATCC90030,,IC50,0.31 µg/mL
OC(Cn1cncn1)(Cn1cncn1)c1ccc(F)cc1F,"microbial growth, broth dilution",ATCC90030,24 h,IC50,7.8 µg/mL
CCCCCCCCCN1CCN(CC(O)(Cn2cncn2)c2ccc(F)cc2F)CC1 (centres unmarked),"microbial growth, broth dilution",ATCC2001,48 h,MIC,3.9 µg/mL
CCOC(=O)c1nc2ccccc2c(=O)n1Cc1cn(-c2cccc(Cl)c2)nn1,"microbial growth, broth dilution",ATCC90030,24 h,IC50,58.2 µg/mL
CCCCCOc1c(OC)cc(NC(C)CCCNC(=O)C(N)Cc2ccccc2)c2nc(C(C)(C)C)ccc12 (centres unmarked),microbial growth,ATCC90030,,IC50,10.9 µg/mL
O=C(O)c1nc2ccccc2c(=O)n1Cc1cn(-c2cccc([N+](=O)[O-])c2)nn1,"microbial growth, broth dilution",ATCC90030,24 h,IC50,487 µg/mL
CCCCCCOc1c(OC)cc(NC(C)CCCNC(=O)C(N)Cc2cnc[nH]2)c2nc(C(C)(C)C)ccc12 (centres unmarked),microbial growth,ATCC90030,,IC50,19.2 µg/mL
